We go through 16 compounds from ChEMBL document CHEMBL3232721, “4-Oxo-1,4-dihydro-quinoline-3-carboxamides as BACE-1 inhibitors: synthesis, biological evaluation and docking studies” (Eur J Med Chem, 2014).

Each structure is given as a SMILES string. Some results are limits rather than exact numbers.

Assay [1] concerns the target T1, Beta-secretase 1 (Homo sapiens, UniProt P56817). Nature of the assay: Inhibition of BACE-1 (unknown origin) at 10 uM by FRET assay relative to control. In outline:
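FRET-based BACE-1 activity kit used per the kit protocol, except total reaction volume was cut to […]. Each compound tested at a single concentration of 10 µM. Result given as percent inhibition of BACE-1 activity, from two independent experiments.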

Assay [2] concerns the target T1, Beta-secretase 1. Put plainly: Inhibition of BACE-1 (unknown origin) by FRET assay. In outline:
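BACE-1 FRET kit assay following the kit protocol, with total reaction volume reduced to […]. Compounds exceeding 50% inhibition at the single-point screen were retested across several concentrations. IC50 derived from linear regression parameters, reported as the mean of at least two experiments.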

The next assay concerns HEK293. Put plainly: Cytotoxicity against HEK293 cells after 72 hrs by CellTiterGlo assay. The assay is classed as cell-based. The following applies: Homo sapiens, HEK293, 72 h. The procedure, abridged:
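HEK293 grown in DMEM with 10% FBS, 100 units/mL penicillin and 100 units/mL streptomycin at 37 °C, 5% CO2. Seeded at 1000 cells/well in 384-well format, then exposed to test agents from a top working level of […], serially diluted threefold ten more times. Staurosporine positive control. After 72 h, CellTiter Glo reagent (10%) added and ATP luminescence read. IC50 taken from log dose–viability curves.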
On the technique in general: Cellular ATP, detected with luciferase, serves as a proxy for viable cell number.

T1 sequence (P56817 whole entry): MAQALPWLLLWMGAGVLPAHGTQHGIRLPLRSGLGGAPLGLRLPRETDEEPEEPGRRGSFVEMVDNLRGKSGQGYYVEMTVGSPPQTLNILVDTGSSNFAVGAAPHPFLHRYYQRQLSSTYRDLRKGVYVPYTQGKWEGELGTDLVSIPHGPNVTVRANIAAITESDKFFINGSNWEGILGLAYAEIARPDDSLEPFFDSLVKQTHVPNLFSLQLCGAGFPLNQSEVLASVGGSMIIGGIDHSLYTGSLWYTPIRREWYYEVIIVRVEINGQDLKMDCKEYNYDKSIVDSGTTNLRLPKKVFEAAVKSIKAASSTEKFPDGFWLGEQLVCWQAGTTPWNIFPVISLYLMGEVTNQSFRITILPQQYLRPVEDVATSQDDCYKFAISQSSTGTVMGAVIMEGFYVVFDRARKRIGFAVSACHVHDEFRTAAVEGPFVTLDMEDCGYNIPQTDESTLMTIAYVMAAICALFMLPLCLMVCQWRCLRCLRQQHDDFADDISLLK

The compound `Cc1ccccc1-c1ccc2[nH]cc(C(=O)NCc3cccc(F)c3)c(=O)c2c1` showed an inhibition at Beta-secretase 1 [1] of 12.3%.

At Beta-secretase 1 [1], `Cc1ccccc1-c1ccc2[nH]cc(C(=O)NCc3cccc(Br)c3)c(=O)c2c1` showed an inhibition of 77.6%. Moreover, the IC50 is 1.89 µM against Beta-secretase 1 [2] and greater than 50 µM in the assay on HEK293.

As for `O=C(NCc1cccnc1)c1c[nH]c2ccc(S(=O)(=O)Nc3cccc(C(F)(F)F)c3)cc2c1=O`, the inhibition against Beta-secretase 1 [1] was 35.7%.

`COc1cccc(CNC(=O)c2c[nH]c3ccc(S(=O)(=O)Nc4cccc(C(F)(F)F)c4)cc3c2=O)c1` showed an inhibition on Beta-secretase 1 [1] of 73.5%. The results for the IC50 against Beta-secretase 1 [2] and in the assay on HEK293 were 2.2 µM and greater than 50 µM, respectively.

Turning to `O=C(NCc1ccc(F)cc1)c1c[nH]c2ccc(S(=O)(=O)Nc3cccc(C(F)(F)F)c3)cc2c1=O`, the inhibition at Beta-secretase 1 [1] was 30.4%.

With `Cc1ccccc1-c1ccc2[nH]cc(C(=O)NC3CCCCC3)c(=O)c2c1`, the inhibition against Beta-secretase 1 [1] came out at 77.8%. Further, the figures for the IC50 against Beta-secretase 1 [2] and in the assay with HEK293 were 11.5 µM and greater than 50 µM, respectively.

In turn, `O=C(NCc1ccco1)c1c[nH]c2ccc(S(=O)(=O)Nc3cccc(C(F)(F)F)c3)cc2c1=O` yielded an inhibition on Beta-secretase 1 [1] of 71.1%. The IC50 was 1.61 µM on Beta-secretase 1 [2] and greater than 50 µM with HEK293.

In turn, `Cc1ccccc1-c1ccc2[nH]cc(C(=O)NCc3ccc(C(F)(F)F)cc3)c(=O)c2c1` yielded an inhibition on Beta-secretase 1 [1] of 38.1%.

At Beta-secretase 1 [1], `O=C(NC1CCCCC1)c1c[nH]c2ccc(S(=O)(=O)Nc3cccc(C(F)(F)F)c3)cc2c1=O` had an inhibition of 65.6%. In addition, the IC50 against Beta-secretase 1 [2] is 7.18 µM; with HEK293, greater than 50 µM.

As to `O=C(NCc1cccc(F)c1)c1c[nH]c2ccc(S(=O)(=O)Nc3cccc(C(F)(F)F)c3)cc2c1=O`, on Beta-secretase 1 [1], the inhibition came to 84.6%. For the same compound, the IC50 was 1.85 µM against Beta-secretase 1 [2] and greater than 50 µM with HEK293.

At Beta-secretase 1 [1], `O=C(NCc1ccc2c(c1)OCO2)c1c[nH]c2ccccc2c1=O` registered an inhibition of 11.3%.

Consider `Cc1ccccc1-c1ccc2[nH]cc(C(=O)NCc3cccc(C(F)(F)F)c3)c(=O)c2c1`, for which the inhibition against Beta-secretase 1 [1] was determined as 67.4%. Besides, the IC50 against Beta-secretase 1 [2] was 6.18 µM; in the assay on HEK293 it was greater than 50 µM.

`Cc1ccccc1-c1ccc2[nH]cc(C(=O)NCc3cccnc3)c(=O)c2c1` had an inhibition on Beta-secretase 1 [1] of 10.2%.

In the case of `COc1ccc(CNC(=O)c2c[nH]c3ccc(S(=O)(=O)Nc4cccc(C(F)(F)F)c4)cc3c2=O)cc1`, the inhibition on Beta-secretase 1 [1] was determined as 50.4%. For the same compound, the results for the IC50 on Beta-secretase 1 [2] and in the assay with HEK293 were 7.04 µM and greater than 50 µM, respectively.

In the assay on HEK293, `CN[C@@H]1C[C@H]2O[C@@](C)([C@@H]1OC)n1c3ccccc3c3c4c(c5c6ccccc6n2c5c31)C(=O)NC4` [STAUROSPORINE] showed an IC50 of 0.056 µM.

At Beta-secretase 1 [1], `Cc1ccccc1-c1ccc2[nH]cc(C(=O)NCc3ccco3)c(=O)c2c1` displayed an inhibition of 32.9%.

The term inhibition denotes the percentage by which the read-out fell short of the control. Lower therefore signals a weak effect. For orientation: IC50 means the concentration that inhibits the measured activity by half.
